Source: PubChem BioAssay (The Scripps Research Institute Molecular Screening Center)
UHRF1 MBD2 ctr: UHRF1 methyl-DNA binding inhibition. UHRF1 binding to methylated oligo, TR-FRET. Q96T88. actives 0.75% (n = 370,000). inhibition, % at 4.4 µM; in the data active means inhibition above about 21%;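 further: UHRF1 SRA domain binding a hemimethylated CpG hairpin DNA probe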
TDP2 inh: blocks human TDP2 phosphodiesterase activity. inhibition, % at 12.8 µM. recombinant TDP2, T5PNP hydrolysis, p-nitrophenol absorbance 415 nm. O95551. actives 0.34% (n = 370,000);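 active means inhibition above the mean of all tested compounds plus 3 SD, set per campaign, cut at about 25% in these data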
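System: recombinant human TDP2 / Amount: 120 nM TDP2 per well / Also added: 5 mM T5PNP chromogenic substrate / Doses: 12.8 µM single point, 1% DMSO / Incubation: 2 h at 37 °C / Detection: p-Nitrophenol epi absorbance / Evaluation: % inhibition relative to enzyme-containing and enzyme-free wells / Repeats: singlicate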
HCV core dimer: blocks dimerization of HCV core protein; TR-FRET GST/Flag-core106 dimerization, 1536-well; AID 1899; inhibition, % at 5 µM; actives 0.33% (n = 300,000);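 active means inhibition above the mean of all tested compounds plus 3 SD, set per screening campaign, cut at about 45% in these data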
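System: GST-tagged and Flag-tagged HCV core protein residues 1-106 / Input: core106 proteins, GST 13.5 nM and Flag 17 nM / Buffer or medium: KF-containing HEPES buffer, pH 7.45, DTT, CHAPS, BSA / Probe or stimulus: Eu-anti-GST and XL665-anti-Flag labelled anti-tag antibodies / Schedule: 4 h, 22.5 °C incubation / Technique: TR-FRET 671 and 617 nm emission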
LEDGF integ inh: blocks HIV-1 LEDGF/p75-dependent DNA integration | inhibition, % at 3.7 µM | AID 743269 | actives 0.64% (n = 370,000) | TR-FRET IN-LEDGF/p75 DNA integration, Eu/Cy5;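 active means inhibition above the screen-wide mean plus 3 SD, cut at about 13% in these data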;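 further: signal is the Cy5 over europium emission ratio at 671 and 618 nm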
MBD2 inh: MBD2-methylated oligo binding inhibition; Q9UBB5; TR-FRET, MBD2 binding to methylated oligonucleotide; inhibition, % at 4.4 µM; actives 0.31% (n = 370,000); AID 686964; in the data active means inhibition above about 13%
Target sequence (Q9UBB5 whole entry, looked up): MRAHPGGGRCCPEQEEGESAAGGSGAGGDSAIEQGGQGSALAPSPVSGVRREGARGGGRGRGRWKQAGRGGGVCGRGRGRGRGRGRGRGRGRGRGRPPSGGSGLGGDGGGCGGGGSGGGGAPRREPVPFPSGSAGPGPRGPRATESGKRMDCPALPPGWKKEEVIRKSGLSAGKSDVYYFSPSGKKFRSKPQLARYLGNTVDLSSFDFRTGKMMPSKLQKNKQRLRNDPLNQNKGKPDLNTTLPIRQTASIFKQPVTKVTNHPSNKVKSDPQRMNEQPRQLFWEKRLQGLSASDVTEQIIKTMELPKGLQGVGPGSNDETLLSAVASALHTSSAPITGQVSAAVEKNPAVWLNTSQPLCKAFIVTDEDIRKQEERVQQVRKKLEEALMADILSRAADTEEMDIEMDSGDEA
TDP2 confirm: confirmation of human TDP2 inhibitors; recombinant human TDP2, absorbance read-out; inhibition, % at 12.8 µM; shares compounds with TDP2 inh; actives 22% (n = 1,100); in the data active means inhibition above about 25%
Each line names hits and unclear results; the compound was inactive in the other large screens (follow-up assays come after a bar, where shown). Sampled rows, rich in hits. Any-hit rate of the full collection: about 1.8%.

C/C(=N/NS(=O)(=O)c1ccc(Br)cc1)c1c[nH]c2ccccc12	TDP2 inh 25 | TDP2 confirm inactive
CCN1CCc2c(sc(NC(=O)c3ccc(S(=O)(=O)N4CCCC4)cc3)c2C(=O)NC)C1	none
Cc1nn(CCO)c(N)c1C1(O)C(=O)Nc2c(Cl)cc(Cl)cc21 (configuration not stated)	TDP2 inh 28 | TDP2 confirm inactive
CCOC(=O)c1cc2c(ccn2C)n1Cc1ccccc1Cl	none
COc1ccc(F)cc1S(=O)(=O)NCc1cc(=O)n(C)c(=O)n1C	TDP2 inh 25 | TDP2 confirm inactive
CC(C)(C)n1nnnc1C(c1cccnc1)N1CCOCC1 (configuration not stated)	TDP2 inh 27 | TDP2 confirm inactive
Cc1cccc(-c2cccc3c4c([nH]c23)[C@@H]2C[C@H](N(C)C(=O)NC3CCCCC3)[C@H]([C@H](C)O)CN2CC4)c1	none (no result: HCV core dimer)
CCOP(=O)(OCC)C(NC(=O)Nc1ccc(Cl)cc1)C(N)=O (configuration not stated)	TDP2 inh 45 | TDP2 confirm inactive
Cc1cccc(NC(=O)Nc2c(-c3ccc(C(F)(F)F)cc3)nc3ncccn23)c1	none (no result: HCV core dimer)
CCC(=O)N1CCc2cc(Br)c(S(=O)(=O)NCc3ccccc3OC)cc21	none (no result: HCV core dimer)
CS(=O)(=O)c1nc(S(=O)(=O)c2ccc(Cl)cc2)c(NCCCN2CCOCC2)s1	TDP2 inh 27 | TDP2 confirm inactive
COC(=O)c1ccccc1-c1ccc(C(c2c(C)[nH][nH]c2=O)c2c(C)[nH][nH]c2=O)o1	TDP2 inh 78 | TDP2 confirm 36
COc1ccc2nc3ccccc3nc2c1N	TDP2 inh 39 | TDP2 confirm inactive
O=C(CN1CCCC1)Nc1ccc2c(c1)CCC2	TDP2 inh 28 | TDP2 confirm inactive
O=C1NC(=O)C(=Cc2ccccc2[N+](=O)[O-])S1	TDP2 inh 25 (no result: HCV core dimer) | TDP2 confirm 44
CN1CC=C(c2ccccc2)N(c2ccc(Cl)cc2)C1=O	none (no result: HCV core dimer)
O=C(O)c1ccc(C=Nn2c(-c3ccc(F)cc3)n[nH]c2=S)cc1	none (no result: HCV core dimer)
CC1=NN(c2ccc(C)c(C)c2)C(=O)/C1=C/c1ccc2c(c1)n(C)c(=O)n2C	TDP2 inh 53 | TDP2 confirm 31
Cc1[nH][nH]c(=O)c1C(c1ccc(-c2ccc(Cl)c(C(=O)O)c2)o1)c1c(C)[nH][nH]c1=O	TDP2 inh 51 (no result: HCV core dimer) | TDP2 confirm inactive
O=c1c2ccccc2[nH]n1[C@@H](Cc1ccccc1)Cn1cc(-c2ccc(-c3ccccc3)cc2)nn1	none (no result: HCV core dimer)
CC1(C)Cc2c(c(-c3ccccc3)[nH]c(=O)c2C#N)CS1	none
Cc1ccccc1N1CC(C(=O)Nc2nnc(SCC(=O)Nc3nccs3)s2)CC1=O (configuration not stated)	none
N#Cc1ccccc1NC(=O)CSc1n[nH]c(-c2ccco2)n1	TDP2 inh 32 | TDP2 confirm inactive
Cc1[nH][nH]c(=O)c1C(c1c(C)[nH][nH]c1=O)c1cn(Cc2ccc(Cl)c(Cl)c2)c2ccccc12	TDP2 inh 44 | TDP2 confirm 27
COCCCN1C(=O)[C@H](CC(=O)N2CCN(C(=O)C3CC3)CC2)[C@]2(C(=O)OC)CCCCC=C12	none (no result: HCV core dimer)
CC1CCN(CCCNC(=O)c2ccc(CS(=O)(=O)Cc3ccc(Cl)cc3)o2)CC1	TDP2 inh 27 | TDP2 confirm inactive
COC(=O)[C@]12C[C@H](CC(=O)NCc3ccc(C)o3)C(=O)N(Cc3cccc4ccccc34)C1=C[C@H](COCc1ccccc1)O[C@@H]2C	none (no result: HCV core dimer)
COc1ccc(C)cc1-n1c(C)cc(C=O)c1C	none
O=C(CSc1nc2ccccc2nc1N1CCCCC1)N1CCN(S(=O)(=O)c2cc(Cl)ccc2Cl)CC1	none (no result: HCV core dimer)
O=C(Nc1ccc(NC(=O)c2ccco2)cc1)c1ccco1	TDP2 inh 28 | TDP2 confirm inactive
O=S(=O)(c1ccc(S(=O)(=O)N2CCC(O)CC2)cc1)N1CCCC1	TDP2 inh 25 | TDP2 confirm inactive
CCN1CCN(CC(=O)Nc2nc3ccccc3s2)CC1	none
